This is an account of results in ChEMBL document CHEMBL1141702 (Bioorg Med Chem Lett, 2008).

The target in test [1] is Sigma non-opioid intracellular receptor 1 (Cavia porcellus, UniProt Q60492). Description: Displacement of [3H](+)-pentazocine from sigma 1 receptor in guinea pig brain membrane. The test is classed as cell membranes. In short, it runs like this:
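Tissue was previously frozen guinea pig brain minus cerebellum, incubated 120 min at 25 °C. Ki values derived from competition binding.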

The species entered for test [2] is Rattus norvegicus. Description: Selectivity ratio of Ki for rat brain stem SERT to Ki for rat striatum DAT. It counts as tissue-based.
Test [3] addresses Sodium-dependent dopamine transporter (Rattus norvegicus, UniProt P23977). Kind of test: Displacement of [3H]WIN-35428 from DAT in rat striatum membrane. The test is classed as cell membranes. In general terms: In a radioligand displacement assay an active substance lowers the binding of a labelled ligand.
Test [4] addresses Transporter (Rattus norvegicus, UniProt Q63380). Description: Displacement of [3H]nisoxetine from NET in rat frontal cortex membrane. The test is classed as cell membranes. In short, it runs like this: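 Assay used previously frozen rat frontal cortex with [³H]nisoxetine in 50 mM Tris, 5 mM KCl, 120 mM NaCl buffer. Incubated 180 min on ice. Ki values derived from competition binding.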

The species named for test [5] is Rattus norvegicus. Kind of test: Selectivity ratio of Ki for rat brain stem SERT to Ki for rat frontal cortex NET. The test is classed as tissue-based.
Test [6] concerns the target Sodium-dependent serotonin transporter (Rattus norvegicus, UniProt P31652). Description: Displacement of [3H]citalopram from SERT in rat brain stem membrane. It counts as cell membranes. In short, it runs like this:
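[³H]Citalopram binding in previously frozen rat brain stem, buffer 50 mM Tris, 5 mM KCl, 120 mM NaCl. Incubation 60 min at 25 °C. Ki values derived from competition binding.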

The nature of test [7]: Selectivity ratio of Ki for rat brain stem SERT to Ki for guinea pig brain sigma 1 receptor.

Sequence of Sigma non-opioid intracellular receptor 1 (Q60492 whole entry): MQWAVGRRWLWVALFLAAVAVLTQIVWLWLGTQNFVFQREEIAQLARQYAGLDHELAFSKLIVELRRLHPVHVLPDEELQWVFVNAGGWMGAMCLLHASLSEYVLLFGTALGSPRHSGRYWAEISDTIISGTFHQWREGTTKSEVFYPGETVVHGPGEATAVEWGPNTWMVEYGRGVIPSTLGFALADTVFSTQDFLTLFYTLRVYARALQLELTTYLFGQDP
Sequence of Sodium-dependent serotonin transporter (P31652 whole entry): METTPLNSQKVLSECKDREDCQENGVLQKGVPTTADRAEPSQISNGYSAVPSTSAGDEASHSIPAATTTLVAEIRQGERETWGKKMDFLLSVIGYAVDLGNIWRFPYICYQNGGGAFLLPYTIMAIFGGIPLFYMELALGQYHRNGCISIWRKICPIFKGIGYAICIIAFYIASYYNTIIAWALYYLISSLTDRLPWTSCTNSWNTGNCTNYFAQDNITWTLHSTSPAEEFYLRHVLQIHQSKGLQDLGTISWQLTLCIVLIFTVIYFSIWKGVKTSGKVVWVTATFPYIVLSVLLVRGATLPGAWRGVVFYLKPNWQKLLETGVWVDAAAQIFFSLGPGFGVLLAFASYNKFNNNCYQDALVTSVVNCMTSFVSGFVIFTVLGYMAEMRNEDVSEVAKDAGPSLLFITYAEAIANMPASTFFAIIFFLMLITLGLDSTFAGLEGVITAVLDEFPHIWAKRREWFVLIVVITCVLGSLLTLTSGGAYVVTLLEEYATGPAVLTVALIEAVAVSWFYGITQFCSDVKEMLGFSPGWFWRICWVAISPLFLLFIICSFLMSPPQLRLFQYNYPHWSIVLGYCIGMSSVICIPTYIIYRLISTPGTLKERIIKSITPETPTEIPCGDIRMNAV
Sequence of Sodium-dependent dopamine transporter (P23977 whole entry): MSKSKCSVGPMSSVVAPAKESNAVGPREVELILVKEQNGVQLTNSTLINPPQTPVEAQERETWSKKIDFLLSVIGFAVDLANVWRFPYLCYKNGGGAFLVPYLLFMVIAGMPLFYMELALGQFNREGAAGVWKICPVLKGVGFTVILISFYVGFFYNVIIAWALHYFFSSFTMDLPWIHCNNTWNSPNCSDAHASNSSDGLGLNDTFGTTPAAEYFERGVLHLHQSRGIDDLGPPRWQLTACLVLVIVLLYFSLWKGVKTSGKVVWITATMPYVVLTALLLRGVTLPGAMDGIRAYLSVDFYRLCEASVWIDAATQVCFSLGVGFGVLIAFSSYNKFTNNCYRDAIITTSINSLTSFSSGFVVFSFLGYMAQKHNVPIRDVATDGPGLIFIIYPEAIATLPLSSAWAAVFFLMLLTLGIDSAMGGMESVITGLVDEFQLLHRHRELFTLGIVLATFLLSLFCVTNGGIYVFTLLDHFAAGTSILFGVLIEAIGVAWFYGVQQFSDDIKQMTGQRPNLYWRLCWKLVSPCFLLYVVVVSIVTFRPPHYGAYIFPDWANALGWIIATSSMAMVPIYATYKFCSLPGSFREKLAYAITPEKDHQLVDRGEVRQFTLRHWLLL
Sequence of Transporter (Q63380 whole entry): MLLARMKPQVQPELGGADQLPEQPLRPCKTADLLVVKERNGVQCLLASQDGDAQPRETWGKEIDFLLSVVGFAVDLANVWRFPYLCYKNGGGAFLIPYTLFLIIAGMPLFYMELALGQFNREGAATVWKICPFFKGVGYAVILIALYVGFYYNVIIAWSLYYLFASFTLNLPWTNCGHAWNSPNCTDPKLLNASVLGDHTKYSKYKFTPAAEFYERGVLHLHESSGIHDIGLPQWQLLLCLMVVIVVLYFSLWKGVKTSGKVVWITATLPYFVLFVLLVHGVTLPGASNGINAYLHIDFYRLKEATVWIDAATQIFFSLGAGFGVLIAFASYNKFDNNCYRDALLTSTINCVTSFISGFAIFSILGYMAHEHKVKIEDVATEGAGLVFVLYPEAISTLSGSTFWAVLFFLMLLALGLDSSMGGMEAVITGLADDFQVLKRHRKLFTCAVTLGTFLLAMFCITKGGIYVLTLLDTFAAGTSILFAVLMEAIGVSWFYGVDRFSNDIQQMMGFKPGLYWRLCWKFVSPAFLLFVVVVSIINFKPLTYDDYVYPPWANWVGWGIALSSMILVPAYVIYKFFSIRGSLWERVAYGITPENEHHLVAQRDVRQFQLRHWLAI

As usually defined, the Ki is the dissociation constant of the complex between target and ligand, obtained from inhibition or displacement. Higher therefore signals weaker binding. With `CCC(=O)OC(CCN1CCN(CCCN(c2ccc(F)cc2)c2ccc(F)cc2)CC1)c1ccccc1` (stereo not given), the inhibition constant (Ki) in test [1] amounted to 76 nM; in test [3], 5.57 nM; in test [4] it was 1500 nM; in test [6], 273 nM. Besides, the Ratio Ki in test [2] was 49; in test [5], 269; in test [7] it was 14.

For `CCC(=O)O[C@@H](Cc1ccccc1)CN1CCN(CCCN(c2ccc(F)cc2)c2ccc(F)cc2)CC1`, the inhibition constant Ki worked out at 81.8 nM in test [1], 15.1 nM in test [3] and 1040 nM in test [6].

In the case of `CCCN(CCC)CCc1ccc(OC)c(OCCc2ccccc2)c1`, the inhibition constant Ki in test [3] is 3620 nM; in test [6], above 10000 nM.

Regarding `O[C@H](Cc1ccccc1)CN1CCN(CCCN(c2ccc(F)cc2)c2ccc(F)cc2)CC1`, the Ki in test [1] came to 33.4 nM; in test [3], 5.36 nM; in test [4], 2110 nM; in test [6], 521 nM.

Take `OC(CCN1CCN(CCCN(c2ccc(F)cc2)c2ccc(F)cc2)CC1)c1ccccc1` (racemic): affinity in test [3] was put at a Ki of 3.45 nM.

Regarding `O=C(Cc1ccccc1)O[C@@H](Cc1ccccc1)CN1CCN(CCCN(c2ccc(F)cc2)c2ccc(F)cc2)CC1`, the inhibitory constant (Ki) in test [1] amounted to 87.4 nM; in test [3], 6.92 nM; in test [4] it was 1680 nM; in test [6], 1950 nM. Also, the Ratio Ki in test [2] came out at 282; in test [5] it was 243; in test [7] it was 13.

For the molecule `CCCC(=O)O[C@@H](Cc1ccccc1)CN1CCN(CCCN(c2ccc(F)cc2)c2ccc(F)cc2)CC1`, the figures for the inhibition constant Ki in test [1], in test [3] and in test [6] were 292 nM, 33.5 nM and 1680 nM, respectively.

For the molecule `O[C@@H](Cc1ccccc1)CN1CCN(CCCN(c2ccc(F)cc2)c2ccc(F)cc2)CC1`, the inhibition constant Ki in test [1] worked out at 28.1 nM; in test [3], 1.72 nM; in test [4], 766 nM; in test [6] it was 779 nM.

As to `CC(=O)OC(CCN1CCN(CCCN(c2ccc(F)cc2)c2ccc(F)cc2)CC1)c1ccccc1` (stereo not given), the Ki in test [1] worked out at 56.6 nM; in test [3], 4.28 nM; in test [4], 990 nM; in test [6], 204 nM.

`C[C@@H]1CN(CCCn2c3ccccc3c3ccccc32)C[C@H](C)N1` [RIMCAZOLE] came in with a Ki in test [3] of 97.7 nM. This lies in the double-digit nanomolar range.

Take `Fc1ccc(C(OCCN2CCN(CCCc3ccccc3)CC2)c2ccc(F)cc2)cc1` [VANOXERINE]: the inhibition constant Ki in test [1] was determined as 50.8 nM.

Consider `CC(C)C(=O)OC(CCN1CCN(CCCN(c2ccc(F)cc2)c2ccc(F)cc2)CC1)c1ccccc1` (stereo not given), for which the values for the Ki in test [1], in test [3] and in test [6] were 88.3 nM, 9.36 nM and 543 nM, respectively.

For the molecule `C=CC(=O)OC(CCN1CCN(CCCN(c2ccc(F)cc2)c2ccc(F)cc2)CC1)c1ccccc1` (stereo not given), the Ki in test [1] amounted to 87.3 nM; in test [3], 6.71 nM; in test [4] it was 1950 nM; in test [6], 318 nM.

`O=C(CCc1ccccc1)OC(CCN1CCN(CCCN(c2ccc(F)cc2)c2ccc(F)cc2)CC1)c1ccccc1` (stereo not given): the inhibition constant Ki in test [1] is 235 nM; in test [3] it was 36.6 nM; in test [6], 1300 nM.

For the molecule `C=CC(=O)O[C@@H](Cc1ccccc1)CN1CCN(CCCN(c2ccc(F)cc2)c2ccc(F)cc2)CC1`, the inhibitory constant (Ki) in test [1] turned out to be 45.5 nM; in test [3], 3.26 nM; in test [4], 810 nM; in test [6], 660 nM.

As to `CC(=O)O[C@@H](Cc1ccccc1)CN1CCN(CCCN(c2ccc(F)cc2)c2ccc(F)cc2)CC1`, the values for the inhibition constant Ki in test [1], in test [3] and in test [6] were 75 nM, 21.7 nM and 835 nM, respectively.

On to `O=C(CCCc1ccccc1)OC(CCN1CCN(CCCN(c2ccc(F)cc2)c2ccc(F)cc2)CC1)c1ccccc1` (stereo not given), for which the Ki was 246 nM in test [1], 51.3 nM in test [3], above 10000 nM in test [4] and 2190 nM in test [6].

`O=C(Cc1ccccc1)OC(CCN1CCN(CCCN(c2ccc(F)cc2)c2ccc(F)cc2)CC1)c1ccccc1` (stereo not given): the inhibition constant Ki turned out to be 135 nM in test [1], 14.9 nM in test [3], 2740 nM in test [4] and 1230 nM in test [6]. The Ratio Ki in test [2] came out at 83; in test [5], 184; in test [7], 9.
